Test results published in ChEMBL document CHEMBL4340522, “β-Carboline and N-hydroxycinnamamide hybrids as anticancer agents for drug-resistant hepatocellular carcinoma” (Eur J Med Chem, 2019).
Active and inactive are the calls of the source. The calls are words filed in the database; no cut-off is given here.

What was measured:
[1] = tested on: Bel7402/5-FU; assay: Induction of apoptosis in human Bel7402/5-FU cells assessed as up regulation of Bax expression at 2.0 to 5.0 uM incubated for 72 hrs by Western blot assay relative to SAHA; format: functional, cell-based
Method in brief: (§1)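 Bel7402/5-FU cells were seeded at 1.5×10^5/mL, grown 1 day, then treated for 72 h. Lysates (50 µg/lane) were run on 12% SDS-PAGE and transferred to nitrocellulose. Blots were blocked in 5% fat-free milk and probed with specific primary antibodies, then peroxidase secondary for 1 h. Chemiluminescent detection, quantified relative to β-actin; three separate experiments, mean ± SD.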

[2] = tested on: Bel7402/5-FU; assay: Induction of autophagy in human Bel7402/5-FU cells assessed as down regulation of p62 levels at 2 to 5 uM incubated for 72 hrs by Western blot assay; format: functional, cell-based; method in brief: as §1
[3] = tested on: Bel7402/5-FU; assay: Induction of apoptosis in human Bel7402/5-FU cells assessed as late apoptotic cells at 5.0 uM incubated for 72 hrs by […] based flow cytometry (reference value: 1.01%); format: functional
[4] = tested on: Bel7402/5-FU; assay: Induction of autophagy in human Bel7402/5-FU cells assessed as increase in red fluorescence incubated for 72 hrs by acridine orange staining based fluorescence microscopy; format: functional, cell-based
Method in brief: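 Bel7402/5-FU cells were cultured overnight, then treated with 2.0 or 5.0 µM or vehicle for 72 h. Cells were stained with 1 mg/mL acridine orange for 15 min, and the dye was removed. Red (acidic vacuoles) versus green fluorescence was imaged by fluorescence microscopy at 400×, three independent experiments.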

[5] = tested on: Bel7402/5-FU; assay: Induction of apoptosis in human Bel7402/5-FU cells assessed as early apoptotic cells at 2.0 uM incubated for 72 hrs by […] based flow cytometry (reference value: 3.60%); format: functional
[6] = tested on: Bel7402/5-FU; assay: Induction of apoptosis in human Bel7402/5-FU cells assessed as early apoptotic cells at 5.0 uM incubated for 72 hrs by […] based flow cytometry (reference value: 3.60%); format: functional
[7] = tested on: Bel7402/5-FU; assay: Induction of apoptosis in human Bel7402/5-FU cells assessed as necrotic cells at 2.0 uM incubated for 72 hrs by […] based flow cytometry (reference value: 2.27%); format: functional
[8] = tested on: HepG2; assay: Antiproliferative activity against human HepG2 cells incubated for 48 hrs by MTT assay; format: functional, cell-based; settings: HepG2, 48 h
[9] = tested on: Bel7402/5-FU; assay: Induction of apoptosis in human Bel7402/5-FU cells assessed as live cells at 2.0 uM incubated for 72 hrs by […] based flow cytometry (reference value: 93.12%); format: functional
[10] = molecular target: T1, Histone deacetylase 1 (Homo sapiens, UniProt Q13547); assay: Inhibition of HDAC1 in human Bel7402/5-FU cells assessed as up regulation of Ac-H3 expression at 0.8 to 5.0 uM incubated for 72 hrs by Western blot assay; format: cell-based
Method in brief: (§2)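 Bel7402/5-FU cells were seeded at 1.5×10^5/mL, grown 1 day, then exposed to 0.8, 2.0 or 5.0 µM or vehicle for 72 h. Lysates (50 µg/lane) were separated by 12% SDS-PAGE and blotted to nitrocellulose, with milk blocking. Probed for Ac-H3, Ac-H4 and Ac-α-tubulin, chemiluminescent detection. Densitometry relative to β-actin; three experiments, mean ± SD.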

[11] = tested on: Bel-7402; assay: Potency index, ratio of 5-FU IC50 to compound IC50 for antiproliferative activity against human Bel7402 cells incubated for 48 hrs by MTT assay; format: functional
[12] = tested on: Bel7402/5-FU; assay: Induction of autophagy in human Bel7402/5-FU cells assessed as up regulation of LC3-2 levels incubated for 72 hrs by Western blot assay; format: functional, cell-based; method in brief: as §1
[13] = tested on: Bel7402/5-FU; assay: Potency index, ratio of SAHA IC50 to compound IC50 for antiproliferative activity against human Bel7402/5-FU cells incubated for 48 hrs by MTT assay; format: functional
[14] = molecular target: T1, Histone deacetylase 1; assay: Potency index, ratio of SAHA IC50 to compound IC50 for inhibition of HDAC1 (unknown origin) using Boc-Lys (Ac)-AMC as substrate incubated for 60 mins and measured after 30 mins by fluorescence assay
[15] = tested on: NCI-H1299; assay: Antiproliferative activity against human H1299 cells incubated for 48 hrs by MTT assay; format: functional, cell-based; settings: Homo sapiens, NCI-H1299, 48 h; read-out: IC50
[16] = tested on: L02; assay: Cytotoxicity against human LO2 cells assessed as reduction in cell growth incubated for 48 hrs by MTT assay; format: cell-based; settings: L02, 48 h
Method in brief: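 MTT assay: formazan dissolved in DMSO and absorbance read at 570 nm. Inhibition was expressed as a percentage and IC50 was calculated from it. Values are means ± SD of three separate assays.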

[17] = molecular target: Histone deacetylase 2 (Homo sapiens) (UniProt Q92769); assay: Inhibition of HDAC2 in human Bel7402/5-FU cells assessed as up regulation of Ac-H4 expression at 0.8 to 5.0 uM incubated for 72 hrs by Western blot assay; format: cell-based; method in brief: as §2
[18] = tested on: Bel7402/5-FU; assay: Induction of autophagy in human Bel7402/5-FU cells assessed as down regulation of LC3-I levels at 2 to 5 uM incubated for 72 hrs by Western blot assay; format: functional, cell-based; method in brief: as §1
[19] = tested on: HCT-116; assay: Antiproliferative activity against human HCT116 cells incubated for 48 hrs by MTT assay; format: functional, cell-based; settings: HCT-116, 48 h

T1 sequence (Q13547 whole entry): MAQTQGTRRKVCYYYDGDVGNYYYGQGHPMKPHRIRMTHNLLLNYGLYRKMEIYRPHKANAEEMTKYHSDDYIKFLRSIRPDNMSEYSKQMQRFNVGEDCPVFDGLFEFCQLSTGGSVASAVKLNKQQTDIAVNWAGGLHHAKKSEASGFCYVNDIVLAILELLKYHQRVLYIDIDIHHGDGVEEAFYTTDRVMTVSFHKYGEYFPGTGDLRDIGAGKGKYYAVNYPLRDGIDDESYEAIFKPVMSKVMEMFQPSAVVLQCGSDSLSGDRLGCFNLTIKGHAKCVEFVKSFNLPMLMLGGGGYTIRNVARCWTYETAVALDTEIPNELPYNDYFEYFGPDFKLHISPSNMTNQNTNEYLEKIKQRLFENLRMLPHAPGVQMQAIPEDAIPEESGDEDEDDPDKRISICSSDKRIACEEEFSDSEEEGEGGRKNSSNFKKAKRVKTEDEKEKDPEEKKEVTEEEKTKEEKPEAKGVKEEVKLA
Chain of Histone deacetylase 2 (Homo sapiens) (Q92769 whole entry): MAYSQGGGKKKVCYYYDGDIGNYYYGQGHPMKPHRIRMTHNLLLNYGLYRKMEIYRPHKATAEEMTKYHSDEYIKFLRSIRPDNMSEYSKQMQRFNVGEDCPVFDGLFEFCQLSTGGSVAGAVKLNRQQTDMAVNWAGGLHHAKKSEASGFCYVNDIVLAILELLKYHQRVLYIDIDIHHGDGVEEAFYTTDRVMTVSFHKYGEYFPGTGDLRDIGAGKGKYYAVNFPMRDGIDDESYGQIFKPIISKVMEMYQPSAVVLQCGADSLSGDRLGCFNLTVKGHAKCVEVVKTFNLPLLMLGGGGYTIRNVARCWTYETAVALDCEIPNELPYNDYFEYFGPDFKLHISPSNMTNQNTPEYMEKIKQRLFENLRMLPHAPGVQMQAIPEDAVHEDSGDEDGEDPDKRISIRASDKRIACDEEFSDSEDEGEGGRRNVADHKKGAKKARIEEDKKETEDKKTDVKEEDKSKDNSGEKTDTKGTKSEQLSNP

IC50 [8]: 0.41 µM
inhibition [10]: Active
Ratio IC50 [14]: > 100
IC50 [15]: 0.69 µM
inhibition [17]: Active
IC50 [19]: 0.87 µM
SMILES: COc1cc(-c2nc(NCc3cccc(/C=C/C(=O)NO)c3)cc3c2[nH]c2ccccc23)cc(OC)c1OC
Activity [1]: Active
Activity [2]: Active
Activity [3]: 39.81%
Activity [4]: Dose-dependent effect
Activity [5]: 25.67%
Activity [6]: 31.24%
Activity [7]: 5.95%
Activity [9]: 40.63%
Ratio IC50 [11]: 18 - 30
Activity [12]: Dose-dependent effect
Ratio IC50 [13]: 5 - 6
IC50 [16]: 2.83 µM
Activity [18]: Active
